Results reported in ChEMBL document CHEMBL3297658, “Potent fluorinated agelastatin analogues for chronic lymphocytic leukemia: design, synthesis, and pharmacokinetic studies” (J Med Chem, 2014).
In brackets after ≈: the same amount, converted by molar mass.

Columns and labels:
[1] = Antitumor activity against CLL6 cells isolated from CLL patient assessed as cell viability after 48 hrs by FACS analysis; assay type: functional, cell-based; details: Homo sapiens, CLL6, 48 h
Summary of the method: (§1)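 Primary CLL patient cells or JVM-2 line cultured 48 h (37 °C, 5% CO2) in RPMI + 10% FBS with graded compound. Stained 30 min at 37 °C with 40 nM DiOC6 and 10 μg/mL PI, then flow cytometry (525 nm DiOC6, 600 nm PI). Viability = % DiOC6+/PI− relative to untreated or vehicle control. EC50 and SE fitted from dose–response curves.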

[2] = Tmax in BALB/c mouse plasma at 5 mg/kg, ip administered as single dose by LC/MS analysis; assay type: ADME, organism-based; parameters: dose 5 mg/kg, route intraperitoneal
Summary of the method: (§2)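 Female BALB/c mice dosed at 6 weeks of age with a single intraperitoneal dose of 2.5 or 5.0 mg/kg, n = 4. Tail-vein blood taken at set times and stored at -80 °C. Samples precipitated with CH3CN, spun at 3000g for 10 min, concentrated, reconstituted in 1:1 CH3CN/H2O and quantified by LCMS. PK parameters derived from the concentration–time curves.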

[3] = Cmax in BALB/c mouse plasma at 5 mg/kg, ip administered as single dose by LC/MS analysis; assay type: ADME, organism-based; parameters: dose 5 mg/kg, route intraperitoneal; summary of the method: as §2
KB = assay: Cytotoxicity against human KB cells; assay type: functional, cell-based
[4] = Cmax in BALB/c mouse plasma at 2.5 mg/kg, ip administered as single dose by LC/MS analysis; assay type: ADME, organism-based; parameters: dose 2.5 mg/kg, route intraperitoneal; summary of the method: as §2
[5] = Antitumor activity against human JVM2 cells assessed as cell viability after 48 hrs by FACS analysis; assay type: functional, cell-based; details: JVM-2, 48 h; summary of the method: as §1
[6] = Cmax in BALB/c mouse plasma at 2.5 mg/kg, iv administered as single dose by LC/MS analysis; assay type: ADME, organism-based; parameters: dose 2.5 mg/kg, route intravenous
Summary of the method: (§3)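 Female BALB/c mice given a single 2.5 mg/kg dose intravenously (IP arm run in parallel). Plasma concentration–time course followed by LCMS. AUC, Cmax, Tmax and t1/2 calculated from the curves.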

[7] = AUC in BALB/c mouse plasma at 2.5 mg/kg, iv administered as single dose by LC/MS analysis; assay type: ADME, organism-based; parameters: dose 2.5 mg/kg, route intravenous; summary of the method: as §3
Liver [8] = assay: Metabolic stability in mouse liver microsomes containing glucuronidase; assay type: ADME
[9] = Drug recovery in BALB/c mouse serum at 50 uM after 24 hrs by LC-MS method; assay type: ADME, cell-free; details: read-out: Drug recovery
Summary of the method: (§4)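 Compound added to pooled female BALB/c mouse plasma or serum, or to human AB serum, at 50 μM final (1% DMSO) and incubated at 37 °C with gentle agitation. Aliquots taken at 0, 0.5, 1, 2, 8, 18 and 24 h, proteins precipitated with CH3CN, spun at 3000g for 10 min, supernatant analysed by LCMS. Run in triplicate.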

[10] = Half life in BALB/c mouse plasma at 2.5 mg/kg, iv administered as single dose by LC/MS analysis; assay type: ADME, organism-based; parameters: dose 2.5 mg/kg, route intravenous; summary of the method: as §3
[11] = Half life in BALB/c mouse plasma at 5 mg/kg, ip administered as single dose by LC/MS analysis; assay type: ADME, organism-based; parameters: dose 5 mg/kg, route intraperitoneal; summary of the method: as §2
[12] = Cytotoxicity against human CLL cells; assay type: functional, cell-based
Summary of the method: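 Primary patient CLL cells cultured 48 h (37 °C, 5% CO2) in RPMI with 10% FBS and test compound. Viability taken as the DiOC6+/PI− fraction relative to untreated or vehicle control. EC50 with SE from dose–response curves.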

Serum [13] = assay: Protein binding in BALB/c mouse serum at 50 uM after 1 to 24 hrs by LC-MS method; assay type: ADME; summary of the method: as §4
Liver [14] = assay: Metabolic stability in human liver S9 fraction containing glucuronidase; assay type: ADME, subcellular
[15] = Antitumor activity against CLL5 cells isolated from CLL patient assessed as cell viability after 48 hrs by FACS analysis; assay type: functional, cell-based; details: Homo sapiens; summary of the method: as §1
[16] = AUC in BALB/c mouse plasma at 2.5 mg/kg, ip administered as single dose by LC/MS analysis; assay type: ADME, organism-based; parameters: dose 2.5 mg/kg, route intraperitoneal; summary of the method: as §2
[17] = AUC in BALB/c mouse plasma at 5 mg/kg, ip administered as single dose by LC/MS analysis; assay type: ADME, organism-based; parameters: dose 5 mg/kg, route intraperitoneal; summary of the method: as §2
[18] = Antitumor activity against CLL3 cells isolated from CLL patient assessed as cell viability after 48 hrs by FACS analysis; assay type: functional, cell-based; details: Homo sapiens; summary of the method: as §1
HeLa = assay: Antitumor activity against human HeLa cells assessed as cell viability by MTT assay; assay type: functional, cell-based
Summary of the method: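 Adherent HeLa cells exposed to compound, then medium replaced with 0.5 mg/mL MTT in phenol-red-free RPMI and incubated overnight at 37 °C. Lysed with 15% SDS/0.015 M HCl and OD read at 570 nm once formazan dissolved. EC50 and SE derived from dose–response curves.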

Serum [19] = assay: Protein binding in human AB serum at 50 uM after 1 to 24 hrs by LC-MS method; assay type: ADME; summary of the method: as §4
[20] = Drug recovery in BALB/c mouse plasma at 50 uM after 24 hrs by LC-MS method; assay type: ADME, cell-free; details: read-out: Drug recovery; summary of the method: as §4
Plasma = assay: Protein binding in BALB/c mouse plasma at 50 uM after 1 to 24 hrs by LC-MS method; assay type: ADME, cell-free; summary of the method: as §4
[21] = Antitumor activity against CLL1 cells isolated from CLL patient assessed as cell viability after 48 hrs by FACS analysis; assay type: functional, cell-based; details: Homo sapiens; summary of the method: as §1
[22] = Tmax in BALB/c mouse plasma at 2.5 mg/kg, iv administered as single dose by LC/MS analysis; assay type: ADME, organism-based; parameters: dose 2.5 mg/kg, route intravenous; summary of the method: as §3
[23] = Drug recovery in human AB serum at 50 uM after 24 hrs by LC-MS method; assay type: ADME, cell-free; details: read-out: Drug recovery; summary of the method: as §4
Liver [24] = assay: Metabolic stability in mouse liver microsomes at 100 uM measured after 1 hr by LC/MS analysis in presence of 1 mM NADPH; assay type: ADME
Summary of the method: (§5)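 Microsomes (final protein 5 mg/mL, mouse or human) in 0.1 M sodium phosphate pH 7.4 with compound at 100 μM final (DMSO <1%). Preincubated 5 min at 37 °C, started with NADPH (1 mM final), run 60 min at 37 °C with agitation. Stopped with MeOH and centrifuged; supernatant analysed by LCMS. Controls: zero time, no NADPH, heat-inactivated microsomes, and 7-ethoxycoumarin as CYP substrate.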

[25] = Antitumor activity against CLL4 cells isolated from CLL patient assessed as cell viability after 48 hrs by FACS analysis; assay type: functional, cell-based; details: Homo sapiens; summary of the method: as §1
Mus musculus = assay: Half life in BALB/c mouse plasma at 2.5 mg/kg, ip administered as single dose by LC/MS analysis; assay type: ADME, organism-based; parameters: dose 2.5 mg/kg, route intraperitoneal; details: in vivo; summary of the method: as §2
Liver microsome = assay: Metabolic stability in human liver microsomes at 100 uM measured after 1 hr by LC/MS analysis in presence of 1 mM NADPH; assay type: ADME; summary of the method: as §5
[26] = Tmax in BALB/c mouse plasma at 2.5 mg/kg, ip administered as single dose by LC/MS analysis; assay type: ADME, organism-based; parameters: dose 2.5 mg/kg, route intraperitoneal; summary of the method: as §2
[27] = Antitumor activity against CLL2 cells isolated from CLL patient assessed as cell viability after 48 hrs by FACS analysis; assay type: functional, cell-based, Homo sapiens; summary of the method: as §1

## CN1C(=O)N[C@H]2[C@@H]3NC(=O)c4ccc(Br)n4[C@@H]3C[C@]21O (stereo in doubt; 1a) [AGELASTATIN A]
[1]
  EC50: 1150 nM
[2]
  Tmax: 30 min
[3]
  Cmax: 2300 nM
KB
  IC50: 0.5 µg/mL (≈ 1.47 µM)
[4]
  Cmax: 1280 nM
[5]
  EC50: 280 nM
[6]
  Cmax: 4500 nM
[7]
  AUC: 1.74 µM·h
Liver [8]
  Stability: Stable
[9]
  remaining at 24 h, 50 µM: 65%
[10]
  half-life: 4 min
[11]
  half-life: 60 min
[12]
  IC50: 60 nM
Serum [13]
  PB: Not Active
Liver [14]
  Stability: Stable
[15]
  EC50: 290 nM
[16]
  AUC: 2.95 µM·h
[17]
  AUC: 4.29 µM·h
[18]
  EC50: 240 nM
HeLa
  EC50: 110 nM
Serum [19]
  PB: Not Active
[20]
  remaining at 24 h, 50 µM: 65%
Plasma
  PPB: Not Active
[21]
  EC50: 310 nM
[22]
  Tmax: 2 min
[23]
  remaining at 24 h, 50 µM: 65%
Liver [24]
  Stability: Stable
[25]
  EC50: 370 nM
Mus musculus
  t1/2: 60 min
Liver microsome
  Stability: Stable
[26]
  Tmax: 30 min
[27]; cll2
  EC50: 160 nM

## CO[C@@]12C[C@@H]3[C@H]([C@@H]1N(C)C(=O)N2C)N(C)C(=O)c1ccc(Br)n13
[5]
  EC50: 55700 nM
HeLa
  EC50: 59000 nM
[21]
  EC50: 140000 nM
[27]; Homo sapiens, CLL2, 48 h
  EC50: 47700 nM

## CN1C(=O)N[C@H]2[C@@H]3NC(=O)c4cc(I)c(Br)n4[C@@H]3C[C@]21O
[5]
  EC50: 162000 nM
HeLa
  EC50: 86700 nM
[21]
  EC50: 211000 nM
[27]; Homo sapiens, CLL2, 48 h
  EC50: 48200 nM

## CN1C(=O)N[C@H]2[C@@H]3NC(=O)c4ccc(I)n4[C@@H]3C[C@]21O
[1]
  EC50: 12900 nM
[5]
  EC50: 2620 nM
[15]
  EC50: 3060 nM
[18]
  EC50: 6610 nM
HeLa
  EC50: 1180 nM
[21]
  EC50: 5960 nM
[25]
  EC50: 3040 nM
[27]; Homo sapiens, CLL2, 48 h
  EC50: 730 nM

## CN1C(=O)N[C@H]2[C@@H]3NC(=O)c4ccc(Cl)n4[C@@H]3C[C@]21O
[1]
  EC50: 2200 nM
[5]
  EC50: 200 nM
[15]
  EC50: 340 nM
[18]
  EC50: 3800 nM
HeLa
  EC50: 630 nM
[21]
  EC50: 950 nM
[25]
  EC50: 1980 nM
[27]; Homo sapiens, CLL2, 48 h
  EC50: 320 nM

## CN1C(=O)N[C@H]2[C@@H]3NC(=O)c4ccc(C#N)n4[C@@H]3C[C@]21O
[1]
  EC50: 840 nM
[5]
  EC50: 38000 nM
[15]
  EC50: 4790 nM
[18]
  EC50: 8370 nM
HeLa
  EC50: 3400 nM
[21]
  EC50: 11100 nM
[25]
  EC50: 8410 nM
[27]; Homo sapiens, CLL2, 48 h
  EC50: 710 nM
